Assay results as given in PMC11965407 (Translational Psychiatry, 2025).
“Also recorded” adds a separate entry of the source. Structures can show the parent of a compound that is named as a salt. Where two headings read alike, the source gives them in different places. Values belong to the compound of their own block, whether it stands above or below them.

Experiments:
neuronal Kv7 = conditions: read-out: IC50, neuronal Kv7 inhibition; cited from earlier work
Kv7.2/Kv7.3 channels = Kv7.2/Kv7.3 channels (Homo sapiens, UniProt O43525+O43526); format: cell-based
Method in brief: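 CHO cells stably expressing Kv7.2/Kv7.3 were grown in F12 with 10% FBS and 600 μg/mL G418. Cells were recorded by amphotericin B (250 μg/mL) perforated patch at room temperature. Internal was KCl 150, MgCl2 5, HEPES 10 mM, pH 7.4; external was NaCl 160, KCl 2.5, MgCl2 1, CaCl2 2, glucose 10, HEPES 20 mM, pH 7.4. Current was measured at 0 mV. Activation used −110 to 30 mV steps (10 mV increments) then 0 mV, with a Boltzmann fit. IC50 came from a logistic fit; τ from a single exponential.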

Kv7.2 channel [1] = biological target: T1, Kv7.2 channel (Homo sapiens, UniProt O43526); experiment: Single-channel recordings; format: cell-based
Method in brief: (§1)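 Cell-attached single-channel recording was done at room temperature on transfected HEK293T cells. Pipettes (8–10 MΩ) held bath solution: NaCl 150, KCl 5, MgCl2 1, CaCl2 2, HEPES 10 mM, pH 7.4. Data were […] and filtered at 0.8–1 kHz. Patch potential of 0 mV was set from Vm = RMP − Vpipette, with RMP from current clamp. Open probability and conductance came from all-point amplitude histograms, with recordings before and after drug.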

[2] = test system: native M-current in hippocampal neurons; experiment: Native M-current recording in cultured hippocampal neurons; format: cell-based, rat; conditions: measured at −20 mV
hippocampal neurons = format: cell-based, rat; conditions: for depolarizing shift of resting membrane potential (RMP): hippocampal neurons
Kv7.1-Kv7.4 channels = conditions: read-out: IC50, inhibition of Kv7.1-Kv7.4 channels; cited from earlier work
Kv7.5 [3] = conditions: read-out: IC50, inhibition of Kv7.5; cited from earlier work
Kv7.2 channel [4] = biological target: T1, Kv7.2 channel; experiment: Perforated whole-cell patch-clamp of Kv7.2 current in transfected HEK293T cells; format: cell-based
Method in brief: (§2)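 Human Kv7.2 or Kv7.5 cDNA in pcDNA3.1 was co-transfected with GFP into HEK293T cells using lipofectamine 2000 and recorded 24 h later. Recording used perforated patch (amphotericin B 250 μg/mL in pipette) with internal KCl 150, MgCl2 5, HEPES 10 mM, pH 7.4, and external NaCl 160, KCl 2.5, MgCl2 1, CaCl2 2, glucose 10, HEPES 20 mM, pH 7.4, at room temperature. IC50 came from a logistic fit, activation curves from Boltzmann fits, and τ values from single exponentials (activation 0 mV, deactivation −120 mV).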

Kv7.1 = Kv7.1 (Homo sapiens, UniProt P51787); experiment: Perforated whole-cell patch-clamp of Kv7.1 current in transfected HEK293T cells; format: cell-based
Kv7.1, sequence (P51787 whole entry): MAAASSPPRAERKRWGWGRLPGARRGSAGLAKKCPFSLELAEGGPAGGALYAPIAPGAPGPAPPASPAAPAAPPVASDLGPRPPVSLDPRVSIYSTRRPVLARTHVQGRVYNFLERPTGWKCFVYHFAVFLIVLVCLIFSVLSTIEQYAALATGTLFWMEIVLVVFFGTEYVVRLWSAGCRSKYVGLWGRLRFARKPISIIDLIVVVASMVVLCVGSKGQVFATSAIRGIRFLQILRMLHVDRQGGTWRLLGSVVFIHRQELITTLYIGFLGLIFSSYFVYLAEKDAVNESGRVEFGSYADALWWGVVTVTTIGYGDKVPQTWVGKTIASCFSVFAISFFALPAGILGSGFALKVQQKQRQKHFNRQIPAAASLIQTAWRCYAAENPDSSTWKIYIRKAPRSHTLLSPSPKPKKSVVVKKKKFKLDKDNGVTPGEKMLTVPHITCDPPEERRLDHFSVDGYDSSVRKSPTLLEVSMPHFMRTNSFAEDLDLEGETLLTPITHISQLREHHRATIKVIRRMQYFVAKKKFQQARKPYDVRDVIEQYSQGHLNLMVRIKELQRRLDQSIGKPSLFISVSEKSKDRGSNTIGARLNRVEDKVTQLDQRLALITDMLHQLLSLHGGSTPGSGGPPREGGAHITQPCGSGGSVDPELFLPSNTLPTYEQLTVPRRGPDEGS

Kv7.4 = Kv7.4 (Homo sapiens, UniProt P56696); experiment: Perforated whole-cell patch-clamp of Kv7.4 current in transfected HEK293T cells; format: cell-based
Kv7.4, sequence (P56696 whole entry): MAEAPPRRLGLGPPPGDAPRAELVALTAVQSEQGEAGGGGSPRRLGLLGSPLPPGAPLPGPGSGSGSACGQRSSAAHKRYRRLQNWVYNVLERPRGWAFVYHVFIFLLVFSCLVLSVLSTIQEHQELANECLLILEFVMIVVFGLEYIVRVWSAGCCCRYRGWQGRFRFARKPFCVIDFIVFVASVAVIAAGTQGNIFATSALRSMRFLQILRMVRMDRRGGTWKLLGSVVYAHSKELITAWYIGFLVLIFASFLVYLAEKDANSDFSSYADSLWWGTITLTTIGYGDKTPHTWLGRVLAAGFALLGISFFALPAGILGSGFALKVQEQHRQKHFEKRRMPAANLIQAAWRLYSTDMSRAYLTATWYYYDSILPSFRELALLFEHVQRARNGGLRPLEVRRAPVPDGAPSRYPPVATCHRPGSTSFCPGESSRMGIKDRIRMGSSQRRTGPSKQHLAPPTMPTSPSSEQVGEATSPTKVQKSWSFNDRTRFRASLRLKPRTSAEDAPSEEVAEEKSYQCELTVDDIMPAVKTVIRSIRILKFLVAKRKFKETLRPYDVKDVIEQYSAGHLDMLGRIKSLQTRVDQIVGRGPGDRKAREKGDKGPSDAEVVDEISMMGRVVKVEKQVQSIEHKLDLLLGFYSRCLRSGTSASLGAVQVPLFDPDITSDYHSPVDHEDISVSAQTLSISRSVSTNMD

Kv7.5 [5] = biological target: Kv7.5 (Homo sapiens, UniProt Q9NR82); experiment: Perforated whole-cell patch-clamp of Kv7.5 current in transfected HEK293T cells; format: cell-based
Kv7.5 (Homo sapiens, UniProt Q9NR82), sequence (Q9NR82 whole entry): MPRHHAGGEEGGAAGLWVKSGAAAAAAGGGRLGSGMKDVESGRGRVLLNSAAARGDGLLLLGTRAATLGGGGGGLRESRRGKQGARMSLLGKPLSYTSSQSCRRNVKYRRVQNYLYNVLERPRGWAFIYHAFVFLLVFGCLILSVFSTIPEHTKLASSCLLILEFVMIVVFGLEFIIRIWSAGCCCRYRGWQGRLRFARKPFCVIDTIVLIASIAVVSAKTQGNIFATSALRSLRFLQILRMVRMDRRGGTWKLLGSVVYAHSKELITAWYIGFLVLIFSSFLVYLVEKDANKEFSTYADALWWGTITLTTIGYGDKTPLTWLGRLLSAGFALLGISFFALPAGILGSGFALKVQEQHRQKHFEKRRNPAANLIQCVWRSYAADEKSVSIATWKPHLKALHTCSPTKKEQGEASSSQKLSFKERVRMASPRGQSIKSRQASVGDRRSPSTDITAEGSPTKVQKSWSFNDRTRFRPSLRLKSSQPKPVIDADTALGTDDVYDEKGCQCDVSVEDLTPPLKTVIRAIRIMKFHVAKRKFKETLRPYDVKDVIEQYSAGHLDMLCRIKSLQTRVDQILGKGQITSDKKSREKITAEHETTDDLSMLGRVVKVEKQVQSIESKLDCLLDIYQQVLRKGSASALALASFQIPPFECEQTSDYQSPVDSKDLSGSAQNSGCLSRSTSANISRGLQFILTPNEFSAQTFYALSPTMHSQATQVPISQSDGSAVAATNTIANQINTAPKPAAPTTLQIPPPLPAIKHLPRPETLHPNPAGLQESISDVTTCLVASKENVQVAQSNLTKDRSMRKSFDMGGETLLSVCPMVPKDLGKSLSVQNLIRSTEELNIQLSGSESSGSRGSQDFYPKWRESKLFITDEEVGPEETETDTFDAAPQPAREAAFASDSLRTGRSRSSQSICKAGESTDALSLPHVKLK
Method in brief: as §2

[6] = biological target: Kv7.2/Kv7.3 single-channels (Homo sapiens, UniProt O43525+O43526); experiment: Single-channel recordings; format: cell-based; conditions: paroxetine 3 μΜ
Method in brief: as §1

Kv7.2 D212A channel = Kv7.2 D212A channel (Homo sapiens, UniProt O43526, D212A); experiment: Whole-cell patch-clamp of Kv7.2 D212A mutant channel; format: cell-based
[7] = biological target: Kv7.2 D212A/Kv7.3 heteromeric channels (Homo sapiens, UniProt O43525+O43526, D212A); experiment: Whole-cell patch-clamp of Kv7.2 D212A/Kv7.3 heteromeric channels; format: cell-based
W236A Kv7.2 channel = W236A Kv7.2 channel (Homo sapiens, UniProt O43526, W236A); experiment: Whole-cell patch-clamp of W236A Kv7.2 mutant in HEK293T cells; format: cell-based; conditions: HEK-293T, read-out: inhibition of W236A Kv7.2 current
Method in brief: (§3)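 Alanine point mutants of human Kv7.2 were made by site-directed mutagenesis and verified by sequencing. Wild-type or mutant channels were expressed in HEK293T cells and recorded by perforated whole-cell patch clamp at room temperature. Currents were recorded before and after 10 or 30 µM test compound, and inhibition was normalized and compared with wild-type Kv7.2. n = 3–6.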

F240A Kv7.2 channel = F240A Kv7.2 channel (Homo sapiens, UniProt O43526, F240A); experiment: Whole-cell patch-clamp of F240A Kv7.2 mutant in HEK293T cells; format: cell-based; conditions: HEK-293T, read-out: inhibition of F240A Kv7.2 current
Method in brief: as §3

L299A Kv7.2 channel = L299A Kv7.2 channel (Homo sapiens, UniProt O43526, L299A); experiment: Whole-cell patch-clamp of L299A Kv7.2 mutant in HEK293T cells; format: cell-based; conditions: HEK-293T, read-out: inhibition of F299A Kv7.2 current
Method in brief: as §3

F304A Kv7.2 channel = experiment: Whole-cell patch-clamp of F304A Kv7.2 mutant in HEK293T cells; format: cell-based, human; conditions: 10 or 30 µM paroxetine, vs WT Kv7.2
Method in brief: as §3

F305A Kv7.2 channel = F305A Kv7.2 channel (Homo sapiens, UniProt O43526, F305A); experiment: Whole-cell patch-clamp of F305A Kv7.2 mutant in HEK293T cells; format: cell-based; conditions: 10 or 30 µM paroxetine, vs WT Kv7.2
Method in brief: as §3

[8] = daily dosage of 20 mg, patients with depression; cited from earlier work
GIRK1/2 channels = conditions: read-out: IC50, GIRK1/2 channels; cited from earlier work
Kv3.1 channels = conditions: read-out: IC50, Kv3.1 channels; cited from earlier work

SMILES: CC[C@H](C(=O)Nc1ccccc1N1CCCC1)c1ccccc1 [ML252]
- IC50 (neuronal Kv7): 1 to 6 µM

- inhibition of Kv7.2/Kv7.3 currents recorded at 0 mV (Kv7.2/Kv7.3 channels; 3 μM, CHO cells, n = 5): 81.4 ± 1.5%
- Kv7.2 single-channel open probability (Kv7.2 channel [1]; XE991 3 μΜ, control 0.21 ± 0.02): 0.05 ± 0.01
- Kv7.2 single-channel conductance (Kv7.2 channel [1]; XE991 3 μΜ, control 7.7 ± 0.8 pS): 8.0 ± 0.4 pS
SMILES: O=C1c2ccccc2C(Cc2ccncc2)(Cc2ccncc2)c2ccccc21 [XE991]
- inhibition of M-current ([2]; 3 μΜ): 21.2 ± 2.0%
- firings in hippocampal neurons (hippocampal neurons; 3 μM XE991, n = 6): increased firings
- depolarizing shift of resting membrane potential (RMP) (hippocampal neurons; 1 μΜ): 6.2 ± 2.2 mV
- depolarizing shift of resting membrane potential (RMP) (hippocampal neurons; 3 μΜ): 9.7 ± 1.2 mV
- IC50 (Kv7.1-Kv7.4 channels): 1 to 5 µM
- IC50 (Kv7.5 [3]): ~60 µM

- IC50 (Kv7.2/Kv7.3 channels): 3.6 ± 0.2 µM
- inhibition at 3 µM (Kv7.2/Kv7.3 channels; CHO, read-out: inhibition of Kv7.2/Kv7.3 currents recorded at 0 mV): 62.8 ± 6.5%
- τdeactivation (−120 mV) of Kv7.2/Kv7.3 (Kv7.2/Kv7.3 channels; paroxetine 3 μΜ, control 14.4 ± 1.1 ms): 12.6 ± 0.7 ms
- τactivation (0 mV) of Kv7.2/Kv7.3 (Kv7.2/Kv7.3 channels; paroxetine 3 μΜ, control 94.5 ± 11.0 ms): 112.8 ± 9.0 ms
- V1/2 (half activation voltage) of Kv7.2/Kv7.3 in presence of paroxetine (Kv7.2/Kv7.3 channels; paroxetine 3 μΜ, control −3.9 ± 1.2 mV, not significant): −7.5 ± 3.5 mV
- IC50 (Kv7.2 channel [4]): 12.3 ± 6.5 µM
- inhibition at 10 µM (Kv7.2 channel [4]; HEK-293T, read-out: inhibition of WT Kv7.2 current): 56.6 ± 2.9%
- τdeactivation (−120 mV) of Kv7.2 (Kv7.2 channel [4]; paroxetine 10 μM, control 24.9 ± 10.0 ms): 18.6 ± 6.9 ms
- τactivation (0 mV) of Kv7.2 (Kv7.2 channel [4]; paroxetine 10 μM, control 132.6 ± 15.0 ms): 141.7 ± 15.8 ms
- V1/2 of Kv7.2 in presence of paroxetine (Kv7.2 channel [4]; paroxetine 10 μM, control −12.0 ± 0.8 mV): −9.1 ± 2.0 mV
- IC50 (Kv7.1): 71.8 ± 7.9 µM
- V1/2 of Kv7.1 in presence of paroxetine (Kv7.1; paroxetine 50 μM, control −3.2 ± 2.1 mV, P < 0.05): 4.6 ± 2.1 mV
- τdeactivation (−120 mV) of Kv7.1 (Kv7.1; paroxetine near its IC50, control 39.9 ± 3.3 ms): 27.9 ± 3.6 ms
- V1/2 of Kv7.4 in presence of paroxetine (Kv7.4; paroxetine 20 μM, control −14.4 ± 3.6 mV): −15.2 ± 4.3 mV
- τdeactivation (−120 mV) of Kv7.4 (Kv7.4; paroxetine, control 12.1 ± 1.3 ms): 10.9 ± 1.6 ms
- τactivation (0 mV) of Kv7.4 (Kv7.4; paroxetine, control 131.5 ± 23.6 ms): 131.3 ± 22.9 ms
- IC50 (Kv7.5 [5]): 37.2 ± 5.2 µM
- V1/2 of Kv7.5 in presence of paroxetine (Kv7.5 [5]; paroxetine 20 μM, control −32.7 ± 5.7 mV): −33.6 ± 6.1 mV
- τdeactivation (−120 mV) of Kv7.5 (Kv7.5 [5]; paroxetine, control 36.7 ± 1.7 ms): 35.4 ± 5.0 ms
- τactivation (0 mV) of Kv7.5 (Kv7.5 [5]; paroxetine, control 77.4 ± 5.3 ms): 79.8 ± 17.6 ms
- open probability of Kv7.2/Kv7.3 single-channels ([6]; 0 mV, cell-attached, control 0.28 ± 0.01): 0.13 ± 0.01
- single-channel conductance of Kv7.2/Kv7.3 ([6]; control 10.9 ± 1.1 pS, not altered): 10.4 ± 0.9 pS
- Kv7.2 single-channel open probability (Kv7.2 channel [1]; paroxetine 10 μM, 0 mV, cell-attached, control 0.19 ± 0.01): 0.09 ± 0.01
- Kv7.2 single-channel conductance (Kv7.2 channel [1]; paroxetine 10 μM, control 7.7 ± 0.4 pS): 7.7 ± 0.7 pS
- IC50 (Kv7.2 D212A channel): 41 ± 5.6 µM
- reduction of inhibitory effect by D212A mutation versus wild type (Kv7.2 D212A channel; Kv7.2 D212A vs Kv7.2): approximately three-fold
- IC50 [7]: 9.2 ± 1.3 µM
- reduction of inhibitory effect by D212A mutation versus wild type ([7]; Kv7.2 D212A/Kv7.3 vs Kv7.2/Kv7.3): approximately three-fold
- inhibition at 10 µM (W236A Kv7.2 channel): 43.8 ± 6.8%
- inhibition at 10 µM (F240A Kv7.2 channel): 46.9 ± 9.7%
- inhibition at 10 µM (L299A Kv7.2 channel): 59.4 ± 10.4%
SMILES: Fc1ccc([C@@H]2CCNC[C@H]2COc2ccc3c(c2)OCO3)cc1 [paroxetine, paroxetine hydrochloride]
- inhibition of M-current ([2]; 3 μΜ): 31.5 ± 4.6%
- inhibition of M-current ([2]; 10 μΜ): 52.4 ± 2.0%
- resting membrane potential after drug (hippocampal neurons; 3 μΜ, from −57.2 ± 3.4 mV): −48.6 ± 2.4 mV
- resting membrane potential after drug (hippocampal neurons; 10 μΜ, from −62.2 ± 1.7 mV): −48.5 ± 2.0 mV
- firing activity of hippocampal neurons in response to current injection (hippocampal neurons; paroxetine at 3 and 10 μΜ): significantly increased
- reduction of channel sensitivity to paroxetine by F304A mutation (F304A Kv7.2 channel): three-fold
- effect of F305A mutation on paroxetine-mediated inhibition of Kv7.2 (F305A Kv7.2 channel): no notable effect; also recorded: does not significantly affect
- brain concentrations [8]: 2 to 14 µM
- IC50 (GIRK1/2 channels): 13.8 ± 2.9 µM
- IC50 (Kv3.1 channels): 9.4 ± 0.5 µM
